# From PubChem
# Most compounds without a hit are left out; they make up all but 2.6% or so of the library.
# SENP8 block-1 = inhibitors of human SENP8 protease; 360,000 tested, 0.64% active; inhibition, % at 20 µM; AID 602440; recombinant SENP8, Nedd8 substrate fluorescence; Q96LD8; in the data active = inhibition mostly above about 40%, no sharp cut-off; inactive = mostly below about 27%
# Target sequence (Q96LD8 whole entry, looked up): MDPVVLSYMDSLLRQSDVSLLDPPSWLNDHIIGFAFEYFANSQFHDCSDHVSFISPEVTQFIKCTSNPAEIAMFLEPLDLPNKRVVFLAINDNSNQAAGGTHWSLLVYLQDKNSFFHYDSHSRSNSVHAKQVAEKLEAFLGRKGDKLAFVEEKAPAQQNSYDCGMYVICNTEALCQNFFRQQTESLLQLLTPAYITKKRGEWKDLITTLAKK
# SENP6 inh = inhibitors of human SENP6 protease. Q9GZR1. Recombinant SENP6 catalytic domain, aminoluciferin luminescence. inhibition, % at 10 µM. 330,000 tested, 1.8% active. AID 2599;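 active = inhibition above about 50% at the single tested dose, limit read from the data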;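 note: plate controls were DMSO wells with enzyme for no effect and DMSO wells lacking enzyme for full effect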
# SENP1 inh = blocks the human SENP1 SUMO protease catalytic domain; Q9P0U3; inhibition, % at 10 µM; recombinant SENP1 catalytic domain, CyPet-SUMO1-YPet FRET cleavage; 360,000 tested, 0.21% active; AID 624204;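 active = inhibition at least 30% at 10 µM, raw YFP signal under a set limit, fluorescence ratio 0.5 to 1.5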;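 note: 0% = enzyme with DMSO and 100% = no enzyme wells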
#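 Controls: no-enzyme wells low, DMSO-plus-enzyme wells high control. Test system: human recombinant His6-tagged SENP1 catalytic domain enzyme. Reagent: SFCypet-SUMO1-SFYpet FRET protein substrate, 25 nM final. Doses: one dose per compound, 10 µM, 0.5% DMSO. Detection: FRET, CFP and YFP emission. Timing: 50 min reaction at room temperature.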
# SENP7 inh = blocks the human protease SENP7 | Q9BQF6 | recombinant SENP7, Z-RLRGG-aminoluciferin luminescence, 40 min | inhibition, % at 5 µM | 330,000 tested, 1.5% active | AID 434973;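 active = inhibition above about 50% at the single test dose, limit read from the data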;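 note: plate controls were DMSO with enzyme for no effect and no enzyme buffer wells for full effect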
# SENP8 block-2 = SENP8 protease inhibition. Q96LD8. purified SENP8, Z-RLRGG-aminoluciferin cleavage, luminescence. inhibition, % at 10 µM. 330,000 tested, 1.2% active. AID 2540; in the data active = inhibition above about 50%
# Platelet DG rel = platelet dense granule release activity; human platelet-rich plasma, SFLLRN dense granule ATP release, luminescence; inhibition, %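 (compounds screened at 7.5 µM in platelet-rich plasma)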; 300,000 tested, 0.22% active; AID 1663;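 active = mean replicate score, as percent of positive control, at or above 50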
# SENP8 confirm = human SENP8 inhibition, confirmed | shares compounds with SENP7 inh | Recombinant SENP8, Z-RLRGG-aminoluciferin luminescence, 60 min | inhibition, % at 12.5 µM | 6,200 tested, 40% active | AID 488912;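 active = mean inhibition across replicates above about 50%, limit read from the data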
# SENP6 conf = confirmation of human SENP6 protease inhibitors. 6,200 tested, 58% active. recombinant SENP6, Z-RLRGG-aminoluciferin luminescence. inhibition, % at 12.5 µM. AID 488915. shares compounds with SENP7 inh
# SENP7 confirm = human SENP7 inhibition, confirmed. shares compounds with SENP7 inh. recombinant SENP7, Z-RLRGG-aminoluciferin luminescence, 40 min. inhibition, % at 12.5 µM. 6,200 tested, 69% active
# Casp3 select = caspase-3 inhibition (SENP selectivity assay); shares compounds with SENP7 inh; purified caspase-3, Z-DEVD-aminoluciferin luminescence, 60 min; inhibition, % at 12.5 µM; 6,200 tested, 60% active; AID 488918;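 active = mean inhibition above about 50%, limit read from the data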;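 note: plate controls were enzyme with DMSO for no effect and wells without caspase-3 for full effect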
# Target sequence (P42574 28-227 limits assumed): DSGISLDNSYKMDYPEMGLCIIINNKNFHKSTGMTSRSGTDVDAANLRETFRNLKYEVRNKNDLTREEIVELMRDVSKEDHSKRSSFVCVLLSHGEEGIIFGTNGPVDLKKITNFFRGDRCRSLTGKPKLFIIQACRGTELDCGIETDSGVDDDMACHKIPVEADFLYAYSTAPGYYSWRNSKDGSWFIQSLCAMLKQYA
# SENP luc ctr = luminescence interference (SENP counter-screen) | shares compounds with SENP7 inh | Pre-incubated SENP8/Z-RLRGG-aminoluciferin, luciferase luminescence interference | inhibition, % at 12.5 µM | 6,200 tested, 39% active;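 active = mean inhibition above about 50% when retested at one dose, limit read from the data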;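 note: plate controls were DMSO wells with completed reaction for no effect and substrate without enzyme for full effect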
# Active calls of the source: *; x = no result shown.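 Rule for the calls, unless noted: active = mean inhibition above about 50% in the one-dose retest (limit read from the data); inactive = the rest.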
SMILES,SENP8 block-1,SENP6 inh,SENP1 inh,SENP7 inh,SENP8 block-2,Platelet DG rel,SENP8 confirm,SENP6 conf,SENP7 confirm,Casp3 select,SENP luc ctr
CC(=O)OC(C(=O)NC1CCCCC1)c1ccc(Cl)cc1 (stereo not given),11,-16,1,-10,-1,1,x,x,x,x,x
Fc1ccc(NC(=S)Nc2cccc3ccccc23)cc1,-496,65*,-24,22,44,-2,-6,-6,-8,-5,-4
Cc1cc2nc(-c3ccc[nH]c3=O)[nH]c2cc1C,-286,95*,-73,97*,92*,52*,96*,97*,102*,98*,82*
Cc1nc2ccc(NC(=O)c3ccc4ccccc4n3)cc2s1,1,3,1,71*,6,2,11,12,40,51*,5
CCN(CC)S(=O)(=O)c1cccc(C(=O)N[C@H](C(=O)OCC(N)=O)C(C)C)c1,17,-10,0,5,7,1,x,x,x,x,x
CN(C)S(=O)(=O)c1cccc(NC(=S)Nc2cccc3cnccc23)c1,-229,x,-18,x,x,0,x,x,x,x,x
Cc1cc(C)c2nc(NC(=O)c3ccc([N+](=O)[O-])o3)sc2c1,-8,-11,6,10,-7,-1,x,x,x,x,x
N#CC(=C1CCCC1)c1nc(-c2ccccc2O)cs1,5,86*,-1,90*,63*,10,9,33,40,53*,55*
O=C(Nc1ccc2ccccc2n1)C1CCCCC1,14,60*,1,74*,48,0,61*,58*,88*,74*,68*
O=C(COc1ccc(S(=O)(=O)N2CCOCC2)cc1Cl)NCc1ccccn1,16,5,1,2,0,-3,x,x,x,x,x
COc1cc(Cn2c3ccc(NC(=O)CC(C)(C)C)cc3c(=O)n2C)ccc1F,-491,x,10,x,x,x,x,x,x,x,x
Cc1sc2nc(-c3ccccc3)oc(=O)c2c1C,2,47,-9,91*,76*,1,62*,63*,64*,69*,34
CCOC(=O)c1cc2cc3ccccc3cc2[nH]1,-278,54*,-23,38,24,-13,-25,-24,13,2,-4
O=S(=O)(C=C(c1ccccc1)c1ccccc1)c1ccccc1,26,-10,3,-3,-1,-1,x,x,x,x,x
O=C(c1ccc(-c2nc3ccccc3s2)s1)N1CCOCC1,x,97*,x,96*,94*,46,91*,97*,101*,96*,69*
c1c2c(cc3sc(N4CCOCC4)nc13)OCCO2,11,94*,-2,94*,89*,57*,89*,93*,100*,96*,57*
CCOC(=O)c1sc(NC(=O)c2ccc(C)o2)nc1C,-99,70*,-5,12,64*,7,36,74*,91*,84*,19
Cc1nc(NC(=O)c2cc3c(s2)CCCCC3)sc1C(=O)N(C)C,-127,2,0,14,0,-14,x,x,x,x,x
O=C(CSc1nncn1-c1ccccc1)Nc1c(F)cccc1F,16,-3,1,5,3,12,x,x,x,x,x
O=C(c1ccccc1)c1ccc(Cn2cc(-c3ccccc3)nn2)cc1,13,61*,0,52*,58*,-2,52*,65*,83*,31,17
Nc1c(Cl)cc(-c2cn(CCC(=O)O)c(-c3ccncc3)n2)cc1Cl,-136,-7,-2,-6,-10,x,x,x,x,x,x
O=C1NC(=Nc2ccccc2Cl)S/C1=C\c1cccc([N+](=O)[O-])c1O,48*,93*,58*,9,86*,3,90*,92*,79*,52*,81*
Cc1cc(=O)[nH]c(SCC(=O)Nc2ccnc3ccccc23)n1,-80,-6,-38,7,7,-7,x,x,x,x,x
CN(C(=O)c1ccncc1)c1ccccc1,12,-14,1,-5,-9,5,x,x,x,x,x
O=C(Nc1ccc2[nH]ccc2c1)c1ccccc1,-10,8,2,-1,-3,18,x,x,x,x,x
SMILES,SENP8 block-1,SENP6 inh,SENP1 inh,SENP7 inh,SENP8 block-2,Platelet DG rel,SENP8 confirm,SENP6 conf,SENP7 confirm,Casp3 select,SENP luc ctr
Clc1ccc(-c2nsc(N3CCOCC3)n2)c(Cl)c1,11,77*,1,68*,65*,4,66*,64*,89*,72*,49
COc1cc(-c2cc(-c3ccc(N)cc3)[nH]c(=O)c2C#N)cc(OC)c1OC,-374,12,-35,-7,6,0,x,x,x,x,x
Nc1nc(-c2ccc(-c3ccccc3)cc2)cs1,-418,-16,3,73*,68*,11,11,82*,97*,55*,28
CCOC(=O)c1ccc(Nc2cnc3ccccc3n2)cc1,-332,18,-41,56*,-14,-4,7,20,63*,11,8
Nc1nc(-c2ccc(Oc3ccccc3)cc2)cs1,6,19,-2,-3,-6,5,x,x,x,x,x
Cc1cccnc1Nc1nc(-c2ccc(F)cc2)cs1,27,92*,3,93*,89*,-2,89*,93*,101*,74*,53*
O=C(O)c1ccc(/C=C2/SC(=S)N(Cc3ccccc3)C2=O)cc1,17,x,2,x,x,13,x,x,x,x,x
COc1ccc(NC(=O)c2ccc(OC(F)F)cc2)cc1Cl,-3,93*,-2,97*,95*,64*,86*,95*,100*,92*,76*
Cc1ccc(Nc2nc(Cl)c(C=O)s2)cc1Cl,-365,94*,-28,87*,93*,5,69*,96*,85*,52*,10
CN1CCN(c2ccc(CNS(=O)(=O)Cc3cccc(C(F)(F)F)c3)cc2)CC1,20,-12,-1,1,-2,3,x,x,x,x,x
COc1cccc2sc(N(C)c3ccccc3)nc12,16,47,0,89*,76*,13,-8,83*,96*,78*,83*
Cc1cccc(NC(=O)c2onc3c2CCCC3)c1C,11,49,0,25,24,4,x,x,x,x,x
